Activity calls are given as the source filed them. The calls are words filed in the database; no cut-off is given here.
What was measured:
LoVo = assay: Cytotoxicity against human LoVo cells after 3 days by MTT assay; assay type: functional, cell-based; conditions: 72 h
Procedure, shortened: (§1)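 MTT read-out: formazan dissolved in DMSO, absorbance at 570 nm, compound-free wells as blanks. Survival expressed as percentage of untreated control wells.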

A549 = assay: Cytotoxicity against human A549 cells after 3 days by MTT assay; assay type: functional, cell-based; conditions: A549, 72 h; procedure, shortened: as §1
MDA-MB-435 = assay: Cytotoxicity against human MDA-MB-435 cells after 3 days by MTT assay; assay type: functional, cell-based; conditions: MDA-MB-435, 72 h; procedure, shortened: as §1
[1] = biological target: T1, Topoisomerase I (Bos taurus) (UniProt Q2HPH0); assay: Inhibition of calf thymus DNA topoisomerase 1-mediated pBR322 DNA cleavage
T1 sequence (whole entry): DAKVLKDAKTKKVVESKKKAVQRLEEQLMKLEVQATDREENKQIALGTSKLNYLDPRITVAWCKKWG
Procedure, shortened: (§2)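 Calf thymus Topo I with supercoiled pBR322 DNA in Topo I buffer with 0.1% BSA, 20 uL reactions. Reactions stopped with loading buffer (EDTA, glycerol, xylene cyanol FF, bromophenol blue). Products resolved on 0.8% agarose in TAE, 40 min at 120 V. Gel stained with ethidium bromide at room temperature and imaged under UV.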

[2] = biological target: T1, Topoisomerase I (Bos taurus); assay: Inhibition of calf thymus DNA topoisomerase 1-mediated pBR322 DNA cleavage at 1 uM; procedure, shortened: as §2

SMILES | IC50 (LoVo) | IC50 (A549) | IC50 (MDA-MB-435) | Activity [1] | Activity [2]
CC[C@]1(O)CC(=O)OCc2c1cc1n(c2=O)Cc2c-1nc1cccc(/N=C/c3ccc(Cl)cc3Cl)c1c2C | 4.19 µM | 3.6 µM | 360 nM |  | 
CC[C@]1(O)CC(=O)OCc2c1cc1n(c2=O)Cc2c-1nc1cccc(/N=C/c3ccc(Cl)cc3)c1c2C | 1.61 µM | 2.55 µM | 11 nM |  | 
CC[C@]1(O)CC(=O)OCc2c1cc1n(c2=O)Cc2c-1nc1cccc(/N=C/c3ccc(C)cc3C)c1c2C | 8.62 µM | 2.39 µM | 720 nM |  | 
CC[C@]1(O)CC(=O)OCc2c1cc1n(c2=O)Cc2c-1nc1cccc(/N=C/c3cccc(C)c3)c1c2C | 2.6 µM | 2.92 µM | 16 nM |  | 
CC[C@]1(O)CC(=O)OCc2c1cc1n(c2=O)Cc2c-1nc1cccc(/N=C/c3ccccc3OC)c1c2C | 1.93 µM | 2.28 µM | 2.2 nM | Active | 
CC[C@@]1(O)C(=O)OCc2c1cc1n(c2=O)Cc2cc3c(CN(C)C)c(O)ccc3nc2-1 [TOPOTECAN] | 1.21 µM | 1.09 µM | 79 nM |  | 
CC[C@]1(O)CC(=O)OCc2c1cc1n(c2=O)Cc2c-1nc1cccc(/N=C/c3ccccc3C)c1c2C | 1.38 µM | 3.29 µM | 3.9 nM | Active | 
CC[C@]1(O)CC(=O)OCc2c1cc1n(c2=O)Cc2c-1nc1cccc(/N=C/c3ccc(C)cc3)c1c2C | 0.91 µM | 2.84 µM | 9.1 nM | Active | 
CC[C@]1(O)CC(=O)OCc2c1cc1n(c2=O)Cc2c-1nc1cccc(/N=C/c3cc(C)cc(C)c3)c1c2C | 5.96 µM | 5.58 µM | 1180 nM |  | 
CC[C@]1(O)CC(=O)OCc2c1cc1n(c2=O)Cc2c-1nc1cccc(/N=C/c3ccc(N(C)C)cc3)c1c2C | 3.39 µM | 3.01 µM | 9.8 nM |  | 
CC[C@]1(O)CC(=O)OCc2c1cc1n(c2=O)Cc2c-1nc1cccc(/N=C/c3ccc(C(C)(C)C)cc3)c1c2C | 4.26 µM | 4.56 µM | 270 nM |  | 
CC[C@]1(O)CC(=O)OCc2c1cc1n(c2=O)Cc2c-1nc1cccc(/N=C/c3ccc(Br)cc3)c1c2C | 5.8 µM | 1.87 µM | 18 nM |  | 
CC[C@]1(O)CC(=O)OCc2c1cc1n(c2=O)Cc2c-1nc1cccc(N)c1c2C | 10.3 µM | 3.55 µM | 110 nM | Active | inactive
CC[C@]1(O)CC(=O)OCc2c1cc1n(c2=O)Cc2c-1nc1cccc(/N=C/c3cccc([N+](=O)[O-])c3)c1c2C | 1.07 µM | 5.44 µM | 14 nM |  | 
CC[C@]1(O)CC(=O)OCc2c1cc1n(c2=O)Cc2c-1nc1cccc(NC(C)=O)c1c2C | 190 µM | 151 µM | 4320 nM |  | 

Reference: ChEMBL document CHEMBL1165875, “Synthesis and evaluation of 9-benzylideneamino derivatives of homocamptothecin as potent inhibitors of DNA topoisomerase I” (Eur J Med Chem, 2010)
